# Shown are actives, neighbours in structure and some others; about 12% of the full set was active somewhere.
# Lmaj promast = Leishmania major promastigote growth inhibition, primary screen | Leishmania major promastigotes, resazurin fluorescence viability | inhibition, % at 10 µM | 9% of 200,000 active; in the data active = inhibition above about 50%;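 note: promastigotes grown with compound for 44 hours at 28 °C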
# b-catenin transl = modulators of beta-catenin nuclear translocation, primary screen, imaging, HeLa cells, immunofluorescence, high-content; nuclear translocation activity, % at 5 µM; 0.3% of 190,000 active;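 active = nuclear translocation activity above 50% at 5 µM, with a well cell count of 50 or more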;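 note: per-cell ratio of nuclear to cytoplasmic median beta-catenin stain intensity; plate controls were DMSO negative control for no effect and GSK-3 inhibitor IX positive control for full effect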
#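 System: HeLa cells, endogenous beta-catenin; compound dosing: 5 µM primary single dose, 0.1% DMSO, 0.02–20 µM confirmation series; incubation: 24 h compound exposure at 37°C, 5% CO2; signal: beta-catenin immunofluorescence imaging with DAPI; evaluation: % activation, nuclear-to-cytoplasmic median beta-catenin signal ratio per cell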
# MT stabilize HCS = microtubule stabilizers in HeLa cells, primary screen, imaging, high-content imaging | HeLa tubulin immunostaining HCS, 24 h; share of cells brighter than vehicle mean+2SD | % tubulin-high responders, % at 10 µM | 0.83% of 200,000 active;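 active = plate Z-score above 3 for both tubulin-high and condensed-nucleus cell shares, with cell loss under 80%, at 10 µM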;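 note: anti alpha tubulin signal scored within the nucleus-defined area of each cell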
# Dynein transport = inhibitors of GR-EGFP nuclear translocation, primary screen, dynein cargo transport inhibitor project, imaging, high-content, 3617.4 mouse cells; z-score, hits read low; 0.47% of 220,000 active; test concentration mostly 20 µM; stimulated with dexamethasone, 1 µM; stronger effect = lower value;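 active = plate z-score of nuclear minus cytoplasmic receptor signal below a set negative limit, without overly bright fluorescence or cell loss, cut at about -3.5 in these data, passing the limit was not always enough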;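 note: z-score of nuclear minus cytoplasmic ring GR-EGFP intensity difference per well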
#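 medium = tetracycline-free induction medium containing charcoal-stripped FBS | probe or stimulus = dexamethasone, 1.0 µM final | timing = 48 h induction, then 1 h compound, then 30 min agonist, 37 °C | detection = automated 10x imaging of fixed Hoechst-stained cells | read-out basis = nuclear versus cytoplasmic GR-EGFP signal, averaged per well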
# CHOP inhibitor = inhibitors of CHOP promoter induction, primary screen, cell-based, unfolded protein response, luciferase reporter; CHO-K1 CHOP-promoter luciferase, tunicamycin-induced, 15-18 h; inhibition, % at 10 µM; 3.8% of 220,000 active; AID 2732, 2010;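 active = compounds that reduced the stress-induced luciferase reporter signal by more than about 70% of percent inhibition, limit read from the data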;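 note: 0% = tunicamycin plus vehicle and 100% = wells without tunicamycin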
# Autophagy mod = autophagy modulators in MEF cells, primary screen, imaging, high-content, MEF GFP-LC3 | calls only at 10 µM (by protocol) | AID 463193, 2010 | 0.98% of 190,000 active | MEF GFP-LC3 puncta imaging; test concentration mostly 10 µM;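 active = percentage of spot-positive cells more than 3 SD above its plate mean, without a fluorescence outlier flag or 80% toxicity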;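 note: spot-positive cell cutoff set from DMSO-treated cells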
# * hit, by the source's call; i = inactive; / = no result given; + = active, no number; ! = repeats disagree.
SMILES,Lmaj promast,b-catenin transl,MT stabilize HCS,Dynein transport,CHOP inhibitor,Autophagy mod
Clc1cccc(C2NCc3ccccc3-n3cccc32)c1 (stereo unspecified),/,-1,/,0.24,2,/
CCn1c(NN=O)nc2ccccc21,53*,-1,2,-0.52,61,i
CNC(C)Cc1ccccc1Sc1ccc(O)cc1 (stereo unspecified),100*,-1,3,1.8,5,i
COc1ccccc1Cn1c(SCC(=O)C(C)(C)C)nc2cc(C(=O)N3CCC4(CC3)OCCO4)ccc2c1=O,57*,-1,2,-0.72,-28,i
Cc1nn(Cc2ccccc2)c(C)c1C(=O)OCC(=O)Nc1cc(S(C)(=O)=O)ccc1Cl,0,-2,2,0.75,20,i
COc1ccc(C)cc1NC1=NC(C)(C)CS1,20,-4,3,-0.089,6,i
O=C(c1ccc2c(=O)n(Cc3ccc4c(c3)OCO4)c(=S)[nH]c2c1)N1CCC2(CC1)OCCO2,33,8,4,-0.44,-1,i
COc1cc2c(cc1OC)-c1c3c(cc4c1[C@@H](C2)N(C)CC4)OCO3,97*,/,4,0.51,23,i
COCC(C)OC(=O)c1c(N)n(Cc2ccco2)c2nc3ccccc3nc12 (stereo unspecified),95*,-9,3,-0.7,-2,i
O=c1[nH]c(=O)n(-c2ccccc2)c(O)c1/C=C/C=Nc1ccccc1,-6,-3,3,0.11,-1,i
CCC(=NCCN1CCCCC1)c1c(O)n(C)c(=O)n(C)c1=O,-7,/,3,0.066,5,+
CCOP(=O)(OCC)Oc1cc(C)c(N(C)C)c(C)c1,/,-2,/,-0.16,6,/
CCCCn1c(N)c(C(=O)NCc2cccs2)c2nc3ccccc3nc21,9,0,2,-1.1,92*,i
CC(C)COC(=O)c1ccccc1C(=O)OCC(C)C,/,0,/,0.85,30,/
c1ccc2nc(OCCN3CC3)ccc2c1,/,0,/,-0.32,9,/
CCOC(=O)C1=C(N)Oc2cc(C)oc(=O)c2C12C(=O)N1c3c(cccc32)C(C)=CC1(C)C (stereo unspecified),4,4,3,2.6,14,i
CCCCCc1cc(O)c2c3c(c(=O)oc2c1)CN(C)CC3,99*,1,2,0.23,36,i
c1ccc2c(CN3CCCCCCC3)c[nH]c2c1,98*,0,2,-0.056,-33,i
S=C1NC2(CCCCC2)NC12CCCCC2,/,0,/,-0.25,3,/
CCOC(=O)c1c(NC(NC(=O)CF)C(Cl)(Cl)Cl)sc2c1CCCC2 (stereo unspecified),6,0,4,-0.61,74*,i
C#CCN(C)[C@@H](C)Cc1ccccc1,/,/,/,/,-3,/
c1ccc(C(OCCN2CCNCC2)c2ccccc2)cc1,100*,5,4,-0.45,-1,i
Cc1nc2c(c(C)nn2-c2ccccc2)c(C)c1CCC(=O)N1CCC2(CC1)OCCO2,10,2,3,0.81,/,i
CP(=O)(Nc1ccccc1)C(Cl)(Cl)Cl (stereo unspecified),-9,-2,4,1.2,-10,i
O=C(c1cc2c(s1)-c1ccccc1OC2)N1CCC2(CC1)OCCO2,-4,14,54*,-0.4,/,i
SMILES,Lmaj promast,b-catenin transl,MT stabilize HCS,Dynein transport,CHOP inhibitor,Autophagy mod
CCn1cnc2c(Nc3cccc(Cl)c3)nc(N[C@@H]3CCCC[C@@H]3N)nc21,/,/,/,/,-5,/
CCOC(=O)C(O)(c1ccc(NC(=O)Oc2ccccc2)cc1)C(F)(F)F (stereo unspecified),0,-2,3,0.0076,39,i
CN1C(=O)CCS(=O)(=O)C1c1ccc(Cl)cc1 (stereo unspecified),/,/,/,/,-3,/
NCC#Cc1ccccc1,/,/,/,/,5,/
CCOc1ccc(N2C(=O)NC(=O)/C(=C\c3cc(OC)c(OC)cc3[N+](=O)[O-])C2=O)cc1,56*,0,3,-0.28,11,i
CCN(CC)c1ccc(C=C2C(=O)N(C)C(=S)N(C)C2=O)o1,72*,/,2,-0.4,-5,i
Cc1ccc(CN2CCCC(C(=O)c3cccc(C(F)(F)F)c3)C2)o1 (stereo unspecified),47,-3,1,-0.93,69,i
CN1CCC(O)(c2ccccc2)C(C(=O)c2ccccc2)C1 (stereo unspecified),50,-6,2,-1.1,8,i
CCOC(=O)C1=C(N)OC2=C(C(=O)CCC2)C12C(=O)N1c3c(ccc(C)c32)C(C)=CC1(C)C (stereo unspecified),79*,-1,3,-0.62,26,i
C[C@H]1C2Cc3ccc(O)cc3C1(C)CCN2CC1CC1 (stereo partly specified),/,/,/,/,-10,/
COc1ccc(/C=C2/C(=O)NC(=O)N(c3ccccc3)C2=O)cc1CN1C(=O)c2ccccc2C1=O,/,0,/,1,-4,/
CN1CCN(c2ccc([N+](=O)[O-])c(NCc3ccco3)c2)CC1,100*,/,4,-0.7,-2,i
COc1ccc(CCNC(=O)c2c(N)n(CCN3CCOCC3)c3nc4ccccc4nc23)cc1OC,100*,0,6,2.3,65,i
C=CCn1c(O)c(C(CC)=NC2CC2)c(=O)[nH]c1=O,-5,-3,2,-0.63,-9,i
c1ccc(-c2nnc(C3CC(c4cccnc4)=NO3)o2)cc1 (stereo unspecified),/,-1,/,0.49,2,/
Cc1ccccc1-n1c(C)nc2sccc2c1=O,-3,0,3,-0.39,17,i
COc1ccc(/C=C2/C(=O)NC(=S)N(C3CC3)C2=O)cc1CN1C(=O)c2ccccc2C1=O,-8,-1,4,-3.6*,-9,i
Cc1cccc(CN2CCCC(C(=O)c3ccc4c(c3)OCO4)C2)n1 (stereo unspecified),31,1,3,-0.21,-17,i
Cc1cccn2c(=O)c3c(nc12)N1CCC(Cc2ccccc2)CC1C1(C3)C(=O)N(C)C(=O)N(C)C1=O (stereo unspecified),59*,1,2,-0.22,27,i
CC(C)(C#CCCCCC#CC(C)(C)[N+](C)(C)C)[N+](C)(C)C,/,0,/,-0.57,-15,/
C[C@@H]1C[C@H]2OC(=O)C3(CO3)[C@H]2[C@H](O)[C@]2(C)C(=O)C3OC3[C@@H]12 (stereo partly specified),/,-1,/,-2.7,106*,/

# Source: PubChem BioAssay (several laboratories)
